Tests used:
CYP3A4 = CYP3A4 (Homo sapiens, UniProt P08684); experiment: (§1) Time-dependent inhibition of CYP3A4 in human liver microsomes using testosterone as substrate assessed as remaining activity at 30 uM preincubated with compound in presence of NADPH-generating system followed by substrate addition by UPLC analysis relative to control; type: ADME, Microsome; details: human liver microsomes, probe testosterone, read-out: Activity
Outline: (§2)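 Compound at 30 µM preincubated at 37 °C with human liver microsomes in pH 7.4 phosphate buffer plus an NADPH-generating system. CYP3A4 activity then measured as testosterone 6β-hydroxylation by UPLC, expressed as % of DMSO control. Remaining activity = preincubated activity ÷ non-preincubated activity × 100; n = 2.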

[1] = 1-Octanol/aqueous buffer partition coefficient, logD of the compound at pH 7.4 by HPLC analysis; type: physicochemical
[2] = target: 2-acylglycerol O-acyltransferase 2 (Homo sapiens, UniProt Q3SYC2); experiment: Inhibition of N-terminal FLAG-tagged full-length human MGAT2 expressed in human FreeStyle 293-F cell membrane using 13Cx18oleoyl-CoA and 2-oleoyl-glycerol as substrate preincubated for 60 mins followed by substrate addition and measured after 30 mins by RapidFire mass spectrometric analysis; type: cell membranes
Outline: (§3)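 FreeStyle293 cells transfected and harvested after 2 days; total membranes isolated by ultracentrifugation. Reaction started with 13C18 oleoyl-CoA and 2-oleoyl-glycerol (20 µM each), run 30 min at room temperature. Stopped with acetonitrile/formic acid containing 1,2-dioleoyl-glycerol; read by RapidFire/MS.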

[3] = Metabolic stability in mouse liver microsomes assessed as intrinsic clearance at 1 uM incubated for 15 to 30 mins in presence of NADPH-generating system by LC/MS/MS analysis; type: ADME, Microsome; details: time 15-30 min, read-out: CLH
Outline: (§4)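 Compound at 1 µM with 0.2 mg/mL liver microsomal protein in 50 mM phosphate buffer pH 7.4. Reaction started by NADPH-generating system (5 mM MgCl2, 5 mM glucose-6-phosphate, 0.5 mM β-NADP+, 1.5 U/mL G6PDH). Stopped with acetonitrile at 15 and 30 min and analysed by LC/MS/MS. Velocity taken as slope of concentration–time plot.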

[4] = Metabolic stability in human liver microsomes assessed as intrinsic clearance at 1 uM incubated for 15 to 30 mins in presence of NADPH-generating system by LC/MS/MS analysis; type: ADME, Microsome; details: time 15-30 min, read-out: CLH; outline: as §4
[5] = target: 2-acylglycerol O-acyltransferase 2 (Mus musculus, UniProt Q80W94); experiment: Inhibition of N-terminal FLAG-tagged full-length mouse MGAT2 expressed in human FreeStyle 293-F cell membrane using 13Cx18oleoyl-CoA and 2-oleoyl-glycerol as substrate preincubated for 60 mins followed by substrate addition and measured after 30 mins by RapidFire mass spectrometric analysis; type: cell membranes; outline: as §3
NIH3T3 = experiment: Cytotoxicity against BALB/c mouse 3T3 cells assessed as reduction in cell viability at 6.25 uM incubated for 1 hrs in absence of UV irradiation by Celltiter-Glo assay relative to control; type: toxicity, cell-based; details: nih3t3, 1 h
Outline: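 BALB/c 3T3 cells seeded at 2.5 × 10^3 cells/well and grown 1 day. Compound at 6.25 µM in EBSS with 1 mM HEPES, preincubated 1 h. Plate kept dark (–UV) while the paired plate was irradiated. Medium replaced, cultured 24 h more. Viability read as cellular ATP by CellTiter-Glo, % of 1% DMSO control; n = 3, mean ± SD.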

[6] = Volume of distribution at steady state in mouse at 0.1 mg/kg, iv administered as cassette dose by LC/MS/MS analysis; type: ADME, organism-based; details: in vivo, read-out: Vdss
Outline: (§5)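 Non-fasted mice dosed by cassette, iv 0.1 mg/kg or po 1 mg/kg suspended in 0.5% methylcellulose aqueous solution; plasma obtained from blood by centrifugation, deproteinized with acetonitrile, and compound concentrations measured by LC/MS/MS.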

[7] = Total clearance in mouse at 0.1 mg/kg, iv administered as cassette dose by LC/MS/MS analysis; type: ADME, organism-based; details: in vivo; outline: as §5
[8] = AUC in mouse at 1 mg/kg, po administered as cassette dose by LC/MS/MS analysis; type: ADME, organism-based; details: in vivo; outline: as §5
[9] = MRT in mouse at 1 mg/kg, po administered as cassette dose by LC/MS/MS analysis; type: ADME, organism-based; details: in vivo; outline: as §5
[10] = Oral bioavailability in mouse at 1 mg/kg administered as cassette dose by LC/MS/MS analysis; type: ADME, organism-based; details: in vivo; outline: as §5
[11] = Permeability of compound at pH 7.4 by PAMPA assay; type: ADME; details: read-out: permeability
Outline: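 Passive permeability measured by PAMPA at pH 7.4.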

Cytochrome P450 3A4 = Cytochrome P450 3A4 (Homo sapiens, UniProt P08684); experiment: as §1; type: ADME, Microsome; details: microsomes, 30 µM; outline: as §2
Chain of Cytochrome P450 3A4 (P08684 whole entry): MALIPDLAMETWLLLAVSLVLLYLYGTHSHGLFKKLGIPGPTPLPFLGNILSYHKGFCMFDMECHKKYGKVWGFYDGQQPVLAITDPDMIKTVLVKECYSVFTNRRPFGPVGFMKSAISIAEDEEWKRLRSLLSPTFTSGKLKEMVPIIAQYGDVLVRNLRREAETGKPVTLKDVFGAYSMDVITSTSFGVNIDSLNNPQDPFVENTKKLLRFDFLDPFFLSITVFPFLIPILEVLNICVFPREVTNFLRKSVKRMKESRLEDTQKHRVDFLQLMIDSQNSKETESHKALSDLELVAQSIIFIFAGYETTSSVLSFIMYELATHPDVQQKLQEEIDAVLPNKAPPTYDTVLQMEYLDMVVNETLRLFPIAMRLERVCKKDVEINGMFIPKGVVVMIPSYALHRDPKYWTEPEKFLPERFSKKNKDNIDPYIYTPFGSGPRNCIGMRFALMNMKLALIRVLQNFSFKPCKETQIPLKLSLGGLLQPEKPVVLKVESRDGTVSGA

Chain of 2-acylglycerol O-acyltransferase 2 (Homo sapiens, UniProt Q3SYC2) (Q3SYC2 whole entry): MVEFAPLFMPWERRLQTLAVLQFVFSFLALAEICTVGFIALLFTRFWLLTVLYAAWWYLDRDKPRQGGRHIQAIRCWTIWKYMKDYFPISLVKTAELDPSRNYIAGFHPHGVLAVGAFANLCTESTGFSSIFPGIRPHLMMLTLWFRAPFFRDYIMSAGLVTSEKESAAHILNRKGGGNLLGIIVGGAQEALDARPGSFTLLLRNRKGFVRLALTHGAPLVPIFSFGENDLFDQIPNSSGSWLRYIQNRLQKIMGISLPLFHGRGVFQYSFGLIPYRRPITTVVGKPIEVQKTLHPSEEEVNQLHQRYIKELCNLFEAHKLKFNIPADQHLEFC
Chain of CYP3A4 (P08684 whole entry): as the sequence (P08684 whole entry) above
Chain of 2-acylglycerol O-acyltransferase 2 (Mus musculus, UniProt Q80W94) (Q80W94 whole entry): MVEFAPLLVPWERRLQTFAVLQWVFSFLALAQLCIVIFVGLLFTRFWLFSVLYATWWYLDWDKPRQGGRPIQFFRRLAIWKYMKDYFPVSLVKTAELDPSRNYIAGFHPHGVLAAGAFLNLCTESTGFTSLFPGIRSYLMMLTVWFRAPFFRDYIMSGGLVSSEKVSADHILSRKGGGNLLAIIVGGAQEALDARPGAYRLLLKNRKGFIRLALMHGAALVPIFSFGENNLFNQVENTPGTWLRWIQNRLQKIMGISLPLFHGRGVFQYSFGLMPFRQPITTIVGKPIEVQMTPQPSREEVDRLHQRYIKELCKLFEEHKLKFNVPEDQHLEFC

O=C1CCCN1c1cc(S(=O)(=O)Nc2c(F)cc(F)cc2F)cc2c1N(C(=O)OC1CCN(CC(F)(F)C(F)(F)F)CC1)CC2
activity at 30 µM (CYP3A4): 95%
logD [1]: 3.4
IC50 [2]: 75 nM

Cn1nc(C(F)(F)F)cc1-c1cnc(N2CCc3cc(S(=O)(=O)Nc4c(F)cc(Cl)cc4F)cc(N4CCNC4=O)c32)nc1
logD [1]: 2.7
IC50 [2]: 3.7 nM
microsomal CLint at 1 µM [3]: 33 µL/min/mg
microsomal CLint at 1 µM [4]: 4 µL/min/mg
IC50 [5]: 1.9 nM
Activity (NIH3T3): 111%
Vd [6]: 1.96 L/kg
clearance [7]: 39.5 mL/min/kg
AUC [8]: 72 ng·h/mL
MRT [9]: 2.3 h
bioavailability [10]: 16%
Papp [11]: 4 ×10⁻⁶ cm/s

O=C1CCCN1c1cc(S(=O)(=O)Nc2c(F)cc(Cl)cc2F)cc2c1N(c1ncc(-c3ccc(C(F)(F)F)cc3)cn1)CC2
TDI (Cytochrome P450 3A4): Not Active
logD [1]: 3.8
IC50 [2]: 0.69 nM
Activity (NIH3T3): 105%

O=C1CCCN1c1cc(S(=O)(=O)Nc2c(F)cc(Cl)cc2F)cc2c1N(c1ncc(-n3ccc(C(F)(F)F)n3)cn1)CC2
logD [1]: 3.1
IC50 [2]: 8.2 nM
Activity (NIH3T3): 105%

O=C1CCCN1c1cc(S(=O)(=O)Nc2c(F)cc(Cl)cc2F)cc2c1N(c1ncc(-c3ccc(C(F)(F)F)cc3F)cn1)CC2
logD [1]: 4.1
IC50 [2]: 0.42 nM
Activity (NIH3T3): 98%

O=C1CCCN1c1cc(S(=O)(=O)Nc2ccc(F)cc2F)cc2c1N(C(=O)OC1CCN(CC(F)(F)C(F)(F)F)CC1)CC2
activity at 30 µM (CYP3A4): 59%
logD [1]: 3.7
IC50 [2]: 4.1 nM

O=C1CCCN1c1cc(S(=O)(=O)Nc2c(F)cc(Cl)cc2F)cc2c1N(c1ncc(-n3cc(C(F)(F)F)cn3)cn1)CC2
logD [1]: 3.1
IC50 [2]: 6.2 nM
Activity (NIH3T3): 109%

O=C1CCCN1c1cc(S(=O)(=O)Nc2ccc(F)cc2F)cc2c1N(C(=O)Nc1ccc(C(F)(F)F)cc1)CC2
activity at 30 µM (CYP3A4): 43%
IC50 [2]: 3.4 nM

O=C1CCCN1c1cc(S(=O)(=O)Nc2c(F)cc(Cl)cc2F)cc2c1N(C(=O)Nc1ccc(C(F)(F)F)cc1)CC2
activity at 30 µM (CYP3A4): 89%
logD [1]: 3.3
IC50 [2]: 30 nM

Cc1cc(C(F)(F)F)nn1-c1cnc(N2CCc3cc(S(=O)(=O)Nc4c(F)cc(Cl)cc4F)cc(N4CCCC4=O)c32)nc1
logD [1]: 2.9
IC50 [2]: 2.1 nM
microsomal CLint at 1 µM [3]: 27 µL/min/mg
IC50 [5]: 1.1 nM
Activity (NIH3T3): 112%
Vd [6]: 1.02 L/kg
clearance [7]: 7.85 mL/min/kg
AUC [8]: 1120 ng·h/mL
MRT [9]: 2.6 h
bioavailability [10]: 52%
Papp [11]: 18.5 ×10⁻⁶ cm/s

O=C1CCCN1c1cc(S(=O)(=O)Nc2c(F)cc(Cl)cc2F)cc2c1N(c1ccc(-c3ccc(C(F)(F)F)cc3)cc1)CC2
TDI (Cytochrome P450 3A4): Not Active
logD [1]: 4.5
IC50 [2]: 0.25 nM
Activity (NIH3T3): 95%

CC(=O)Nc1cc(S(=O)(=O)Nc2ccc(F)cc2F)cc2c1N(CCc1ccccc1)CC2
activity at 30 µM (CYP3A4): 13%
IC50 [2]: 1 nM

O=C1CCCN1c1cc(S(=O)(=O)Nc2c(F)cc(Cl)cc2F)cc2c1N(C(=O)OC1CCN(CC(F)(F)C(F)(F)F)CC1)CC2
activity at 30 µM (CYP3A4): 82%
logD [1]: 3.8
IC50 [2]: 19 nM

O=C1CCCN1c1cc(S(=O)(=O)Nc2ccc(C(F)(F)F)cc2F)cc2c1N(C(=O)OC1CCN(CC(F)(F)C(F)(F)F)CC1)CC2
activity at 30 µM (CYP3A4): 93%
logD [1]: 4.1
IC50 [2]: 42 nM
